Results collected from several papers.
Target: Death-associated protein kinase 1 (DAPK1, Homo sapiens, UniProt P53355)

SMILES | observed | mode | technique | tested at | quantity | result
CC(=O)Nc1c(C(C)=O)c(=O)n(C)c2nc(-c3ccc(Cl)cc3Cl)c(-c3ccc(Cl)cc3)cc12 | cell-free assay | – | competition with immobilised ligand | 1 µM | remaining binding | 100%
N#CCCc1ccc2c(c1)-c1[nH]c3ccc([N+](=O)[O-])cc3c1CC(=O)N2 | cell-free assay | – | – | 0.5 µM | remaining signal | 96.5%
Nc1ncnc2occ(-c3ccc(NC(=O)Nc4cc(C(F)(F)F)ccc4F)cc3)c12 | cell-free assay | inhibitor | – | 20 µM | remaining signal | 29%
Cc1ccc(NC(=O)c2ccc(CN3CCN(C)CC3)cc2)cc1Nc1nc(-c2cccnc2)cs1 | cell-free assay | – | – | 0.5 µM | remaining signal | 97.5%
C[C@@H]1CN(c2cc(-c3nn(C)c4ccc(OC5(C)CC5)cc34)ncn2)C[C@H](C)O1 | cell-free assay | – | competition with immobilised ligand | 1 µM | remaining binding | 100%
CS(=O)(=O)CCNCc1ccc(-c2ccc3ncnc(Nc4ccc(OCc5cccc(F)c5)c(Cl)c4)c3c2)o1 | cell-free assay | – | – | 0.5 µM | remaining signal | 107%
FC(F)c1nc2ccccc2n1-c1nc(N2CCOCC2)nc(N2CCOCC2)n1 | enzyme activity | inhibitor | – | 10 µM | remaining activity | 75%
Cc1ccc(C(=O)Nc2ccc(CN3CCN(C)CC3)c(C(F)(F)F)c2)cc1C#Cc1cnc2cccnn12 | enzyme activity | inhibitor | – | 23.5 nM | remaining activity | 95%
O=C(Nc1cnn(-c2csc(C(=O)NC3COC3)c2)c1)Nc1c(F)cccc1Cl | enzyme activity | inhibitor | – | 5 µM | remaining activity | 98.9%
FC(F)(F)Oc1cccc(-c2cnc3ccc(-c4ccncc4)nn23)c1 | enzyme activity | inhibitor | radiometric | 5 µM | activity vs control | 91%
CCN(CC)c1ccc(C2=NNC(=O)CC2C)cc1[N+](=O)[O-] (stereo not shown) | enzyme activity | inhibitor | – | 10 µM | remaining activity | 105%
Cc1ncc([N+](=O)[O-])n1C(=NO)c1ccccc1C(F)(F)F | enzyme activity | inhibitor | – | 10 µM | inhibition | 16.5%
CCCOc1ccc(OC)c(F)c1C(=O)c1ccc(C(=O)N[C@@H]2CNC[C@H]2NC(=O)c2ccc3[nH]ncc3c2)cc1 | enzyme activity | inhibitor | – | 10 µM | remaining activity | 81%
Cc1nc(N2CC[C@@H](O)C2)ncc1-c1cc(C(F)(F)F)cc2[nH]ncc12 | binding | – | competition with immobilised ligand | 1 µM | remaining binding | 89%
CC(C)(C)c1nc2c(s1)c1nc(N)ncc1c1ccc(NS(=O)(=O)c3c(F)cccc3F)c(F)c12 | enzyme activity | inhibitor | radiometric | 1 µM | remaining activity | 79%
CCCS(=O)(=O)Nc1ccc(F)c(C(=O)c2c[nH]c3ncc(-c4ccc(Cl)cc4)cc23)c1F | enzyme activity | inhibitor | – | 1 µM | inhibition | < 10%
CCCCN(CCCC)C(=O)CN1C[C@H](c2cc(OC)c3c(c2)OCO3)[C@@H](C(=O)O)[C@@H]1CC(C)(C)CCC | cell-free assay | – | competition with immobilised ligand | 1 µM | remaining binding | 100%
CN(C)C1CCN(CC#Cc2nn(C3CCCC3)c3nc(NCc4ccccc4)ncc23)C1 (stereo not shown) | enzyme activity | inhibitor | FRET | 0.1 µM | inhibition | 1%
CCC(=O)N[C@H]1CC[C@@H](C(=O)N(C)c2ccc(-c3nc4ccccc4o3)cc2)C1 | cell-free assay | – | competition with immobilised ligand | 1 µM | remaining binding | 96%
O=C1Nc2ccc(Cl)cc2C1=Cc1cc(Cl)c(O)c(Cl)c1 | cell-free assay | – | – | 0.5 µM | remaining signal | 90%
COc1cc(Nc2cnc(C#N)c(O[C@H](C)CN(C)C)n2)ncc1-c1cnn(C)c1 | enzyme activity | inhibitor | radiometric | 10 µM | remaining activity | 98%
CC/C(=N\NC(=O)NCc1cccc(O)c1)c1ccc(O)c(C)c1O | enzyme activity | inhibitor | – | 0.1 µM | inhibition | -1.6%
COc1cc(-c2cn(C3CCc4ccccc4N(CC(F)(F)F)C3=O)nn2)ccc1-n1ccc(C)n1 (stereo not shown) | cell-free assay | – | competition with immobilised ligand | 1 µM | remaining binding | 79%
CNC(=O)c1cc(Oc2ccc(NC(=O)Nc3ccc(Cl)c(C(F)(F)F)c3)cc2)ccn1 | enzyme activity | inhibitor | – | 10 µM | inhibition | 12%
CN(C)c1ncnc(-c2ccc3nc(Nc4cc(CN5CCN(C(=O)CC(F)(F)F)CC5)ccn4)[nH]c3c2)c1Cl | cell-free assay | – | competition with immobilised ligand | 1 µM | remaining binding | 100%
Cc1ccc(NC(=O)c2ccc(C)c(C(F)(F)F)c2)cc1C#Cc1nn(C2CCC(O)CC2)c2ncnc(N)c12 (stereo not shown) | cell-free assay | – | – | 10 µM | remaining signal | 97%
Cc1ccc(Nc2nccc(N(C)c3ccc4c(C)n(C)nc4c3)n2)cc1S(N)(=O)=O | enzyme activity | inhibitor | – | 10 µM | inhibition | 12%
C[C@@]1(Cc2ccc(C#N)cc2)C(=O)N(c2cc(Cl)cc(Cl)c2)c2ncc(C(=O)NC3(c4nc(C5CCC5)no4)CC3)n21 | cell-free assay | – | competition with immobilised ligand | 1 µM | remaining binding | 100%
